Measured values: ChEMBL document CHEMBL1153639, “A facile synthesis and antimycobacterial evaluation of novel spiro-pyrido-pyrrolizines and pyrrolidines” (2009)
Values after ≈ are worked out from the molar mass of the structure shown.

System: Mycobacterium tuberculosis
Experiment: Antimycobacterial against multidrug resistant Mycobacterium tuberculosis by agar dilution method
Assay type: functional
Method in brief: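 Strain was an MDR-TB clinical isolate resistant to isoniazid and rifampicin, among other drugs. MIC read by agar dilution, run in triplicate.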

SMILES | MIC [µM]
CN1CCC(=O)[C@]2(C1)[C@@H](c1ccc(Cl)cc1Cl)[C@@H]1CCCN1[C@@]21C(=O)Nc2ccccc21 | 1.66 (≈ 0.781 µg/mL)
CC[C@@H](CO)NCCN[C@@H](CC)CO [ETHAMBUTOL] | 61.2 (≈ 12.5 µg/mL)
CN1CCC(=O)[C@]2(C1)[C@@H](c1ccccc1Cl)[C@@H]1CCCN1[C@@]21C(=O)Nc2ccccc21 | 3.58 (≈ 1.56 µg/mL)
CN1CCC(=O)[C@]2(C1)[C@@H](c1ccc(Cl)cc1Cl)CN(C)[C@@]21C(=O)Nc2ccccc21 | 0.88 (≈ 0.391 µg/mL)
NNC(=O)c1ccncc1 [ISONIAZID] | 11.4 (≈ 1.56 µg/mL)
NC(=O)c1cnccn1 [PYRAZINAMIDE] | 406 (≈ 50 µg/mL)
